What was measured:
[1] = target: D(2) dopamine receptor (Rattus norvegicus) (UniProt P61169); assay: Ratio of Dopamine D2 receptor (low)and Dopamine D2 receptor (high)
Procedure, shortened: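 Ratio Ki(low)/Ki(high). Ki(low) comes from displacement of 1 nM [3H]spiperone in striatal membranes with 1 mM GppNHp and NaCl, 37 °C for 5 min. […] Both Ki values derived by Cheng-Prusoff from nine concentrations in triplicate; the ratio serves as an estimate of intrinsic activity.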

[2] = target: T1, Adrenergic receptor alpha-1 (Rattus norvegicus, UniProt P15823+P23944+P43140); assay: In vitro binding affinity towards alpha-1 adrenergic receptor by the displacement of [3H]prazosin radioligand in rat cortical homogenates
T1 sequence (P15823 whole entry): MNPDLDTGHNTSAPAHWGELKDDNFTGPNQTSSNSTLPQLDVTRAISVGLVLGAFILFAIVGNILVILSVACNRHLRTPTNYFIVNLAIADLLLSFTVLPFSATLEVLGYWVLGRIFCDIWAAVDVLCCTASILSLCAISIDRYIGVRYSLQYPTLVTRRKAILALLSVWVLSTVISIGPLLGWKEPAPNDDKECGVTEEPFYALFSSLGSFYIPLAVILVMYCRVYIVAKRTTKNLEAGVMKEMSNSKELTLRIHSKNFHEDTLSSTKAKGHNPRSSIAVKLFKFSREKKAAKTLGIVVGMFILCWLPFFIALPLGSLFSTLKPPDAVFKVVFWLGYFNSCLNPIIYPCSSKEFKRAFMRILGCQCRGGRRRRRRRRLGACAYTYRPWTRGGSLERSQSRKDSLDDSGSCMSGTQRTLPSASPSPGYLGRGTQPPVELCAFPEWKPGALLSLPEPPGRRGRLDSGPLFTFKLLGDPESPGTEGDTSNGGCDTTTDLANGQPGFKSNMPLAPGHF
T1 sequence (P23944 whole entry): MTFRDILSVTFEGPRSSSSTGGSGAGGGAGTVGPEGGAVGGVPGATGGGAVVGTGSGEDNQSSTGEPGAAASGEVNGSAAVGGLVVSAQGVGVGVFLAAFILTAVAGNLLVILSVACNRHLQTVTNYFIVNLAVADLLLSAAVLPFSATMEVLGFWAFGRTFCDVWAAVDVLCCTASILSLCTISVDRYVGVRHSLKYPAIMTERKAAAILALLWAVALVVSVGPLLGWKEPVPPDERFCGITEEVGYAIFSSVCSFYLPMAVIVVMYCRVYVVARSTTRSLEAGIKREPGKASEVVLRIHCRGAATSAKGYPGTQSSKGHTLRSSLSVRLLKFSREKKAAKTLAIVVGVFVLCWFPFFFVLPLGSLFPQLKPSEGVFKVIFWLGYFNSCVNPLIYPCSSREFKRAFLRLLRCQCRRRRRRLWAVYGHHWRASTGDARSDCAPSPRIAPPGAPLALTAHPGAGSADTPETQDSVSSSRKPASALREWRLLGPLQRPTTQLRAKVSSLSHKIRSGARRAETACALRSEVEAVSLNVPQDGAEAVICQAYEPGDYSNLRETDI
T1 sequence (P43140 whole entry): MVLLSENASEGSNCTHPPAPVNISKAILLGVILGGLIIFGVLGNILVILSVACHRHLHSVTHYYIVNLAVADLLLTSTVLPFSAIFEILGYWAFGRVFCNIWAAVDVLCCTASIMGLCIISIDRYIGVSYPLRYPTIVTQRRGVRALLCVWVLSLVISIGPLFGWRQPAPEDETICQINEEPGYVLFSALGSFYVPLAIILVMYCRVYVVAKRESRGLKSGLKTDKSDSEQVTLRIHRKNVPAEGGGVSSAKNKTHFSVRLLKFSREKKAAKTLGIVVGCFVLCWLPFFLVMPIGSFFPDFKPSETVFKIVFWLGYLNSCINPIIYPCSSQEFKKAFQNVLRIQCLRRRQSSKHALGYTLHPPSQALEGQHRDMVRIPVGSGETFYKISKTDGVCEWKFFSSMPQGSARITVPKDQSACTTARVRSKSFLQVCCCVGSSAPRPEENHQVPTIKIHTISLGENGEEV
Procedure, shortened: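 Rat cortical homogenates labelled with [3H]prazosin (0.2 nM), incubated 30 min at 25 °C. Stopped with cold 50 mM Tris pH 7.4, then rapid filtration. Triplicate, at least eight concentrations. Nonlinear regression gave IC50, converted to apparent Ki by Cheng-Prusoff. Means of at least two experiments ± SEM; values without SEM are single determinations.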

[3] = target: T2, 5-hydroxytryptamine receptor 1A (Rattus norvegicus, UniProt P19327); assay: In vitro binding affinity towards 5-hydroxytryptamine 1A r receptor by the displacement of [3H]8-OH-DPAT radioligand in rat hippocampal homogenates; assay type: tissue-based, Hippocampus
T2 sequence (P19327 whole entry): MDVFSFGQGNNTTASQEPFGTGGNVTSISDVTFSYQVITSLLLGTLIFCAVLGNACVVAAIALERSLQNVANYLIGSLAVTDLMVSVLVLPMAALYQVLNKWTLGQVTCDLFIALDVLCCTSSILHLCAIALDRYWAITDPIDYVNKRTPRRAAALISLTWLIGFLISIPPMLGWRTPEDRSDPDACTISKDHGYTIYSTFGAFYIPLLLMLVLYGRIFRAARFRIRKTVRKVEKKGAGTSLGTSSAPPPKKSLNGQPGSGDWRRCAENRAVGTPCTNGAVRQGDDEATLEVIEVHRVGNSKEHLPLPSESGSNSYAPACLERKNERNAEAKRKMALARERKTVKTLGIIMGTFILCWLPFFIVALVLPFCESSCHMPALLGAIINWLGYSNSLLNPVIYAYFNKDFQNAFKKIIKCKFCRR
Procedure, shortened: (§1)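 Rat hippocampal homogenates labelled with [3H]-8-OH-DPAT (1.8 nM), incubated 10 min at 37 °C. Stopped with cold 50 mM Tris pH 7.7. Test compounds run in triplicate at at least eight concentrations. IC50 found by nonlinear regression and converted to apparent Ki by Cheng-Prusoff. Ki values are means of at least two experiments ± SEM; values without SEM are single determinations.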

D(2) dopamine receptor [4] = target: T3, D(2) dopamine receptor (Rattus norvegicus, UniProt P61169); assay: In vitro high binding affinity towards Dopamine receptor D2 by the displacement of [3H]quinpirole radioligand in rat striatal membranes; assay type: cell membranes, Membrane
D(2) dopamine receptor [5] = target: T3, D(2) dopamine receptor; assay: In vitro low binding affinity towards Dopamine receptor D2 by the displacement of [3H]spiperone radioligand in rat striatal membranes; assay type: cell membranes, Membrane
[6] = target: T2, 5-hydroxytryptamine receptor 1A; assay: The compound was tested for binding affinity on [3H]8-OH-DPAT as specific ligand on 5-hydroxytryptamine 1A receptor in rat hippocampus; assay type: tissue-based; procedure, shortened: as §1

Chain of D(2) dopamine receptor (Rattus norvegicus) (P61169 whole entry): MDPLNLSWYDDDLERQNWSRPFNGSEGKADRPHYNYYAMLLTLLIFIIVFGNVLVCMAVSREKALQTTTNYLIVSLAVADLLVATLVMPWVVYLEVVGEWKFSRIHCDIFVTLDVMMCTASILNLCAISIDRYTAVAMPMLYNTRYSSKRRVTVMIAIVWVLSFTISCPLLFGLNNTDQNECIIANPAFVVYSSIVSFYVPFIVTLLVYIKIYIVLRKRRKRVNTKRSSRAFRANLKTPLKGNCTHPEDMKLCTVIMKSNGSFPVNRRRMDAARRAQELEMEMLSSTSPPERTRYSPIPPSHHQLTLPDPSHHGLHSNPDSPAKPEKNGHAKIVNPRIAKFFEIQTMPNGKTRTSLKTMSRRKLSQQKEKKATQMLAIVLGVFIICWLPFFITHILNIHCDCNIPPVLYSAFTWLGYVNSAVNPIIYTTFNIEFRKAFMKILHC
T3 sequence (P61169 whole entry): as above

| SMILES | Ratio [1] | Ki [2] | Ki [3] | Ki (D(2) dopamine receptor [4]) | Ki (D(2) dopamine receptor [5]) | Ki [6] |
| --- | --- | --- | --- | --- | --- | --- |
| Clc1c[nH]c2cccc(OCCNCCCCc3ccccc3)c12 | 3 | 0.0085 µM | 0.0005 µM | 0.0048 µM | 0.0157 µM | – |
| c1ccc(CNCCOc2cccc3[nH]ccc23)cc1 | 4 | 0.675 µM | – | 0.0097 µM | 0.0393 µM | 0.018 µM |
| O=C(c1c[nH]c2cccc(OCCNCc3ccccc3)c12)C(F)(F)F | 6 | 0.06 µM | – | 0.003 µM | 0.0166 µM | 0.03 µM |
